Reference: ChEMBL document CHEMBL3232859, “Absolute configuration of (13R)- and (13S)-labdane diterpenes coexisting in Ageratina jocotepecana” (2014)
Converted amounts (≈) assume the structure as drawn. The source made the active and inactive calls. No cut-off for these calls is given here.

Assays:
Staphylococcus aureus = assay: Antibacterial activity against Staphylococcus aureus assessed as growth inhibition after 18 hrs by agar diffusion method; format: functional
Procedure, shortened: (§1)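 MIC by agar diffusion: ethanolic solutions, starting at a maximum of 0.01 mg/μL with successive 2-fold dilutions; 6 μL aliquots deposited on solidified agar; inhibition zone diameter read after 18 h incubation at 37 °C. Cefotaxime positive control, EtOH negative control.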

Klebsiella pneumoniae = assay: Antibacterial activity against Klebsiella pneumoniae assessed as growth inhibition at 0.01 mg/uL after 18 hrs by agar diffusion method; format: functional, organism-based
Procedure, shortened: (§2)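 Single-concentration agar diffusion screen: 6 μL aliquots of ethanolic solutions of pure compounds (0.01 mg/μL) deposited on solidified agar; inhibition zone diameter measured after 18 h incubation at 37 °C.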

Escherichia coli = assay: Antibacterial activity against Escherichia coli assessed as growth inhibition at 0.01 mg/uL after 18 hrs by agar diffusion method; format: functional, organism-based; procedure, shortened: as §2
Bacillus subtilis = assay: Antibacterial activity against Bacillus subtilis assessed as growth inhibition after 18 hrs by agar diffusion method; format: functional; procedure, shortened: as §1

Row | MIC (Staphylococcus aureus) | MIC (Bacillus subtilis) | SMILES | growth inhibition (GI) (Klebsiella pneumoniae) | growth inhibition (GI) (Escherichia coli)
1 | 780 µg/mL (≈ 2.54 mM) | 150 µg/mL (≈ 0.489 mM) | CC1=CC[C@H]2C(C)(C)CCC[C@]2(C)[C@H]1CC[C@H](C)CC(=O)O | inactive | inactive
2 | 130 µg/mL (≈ 0.285 mM) | 12500 µg/mL (≈ 27.4 mM) | CO/N=C(\C(=O)N[C@@H]1C(=O)N2C(C(=O)O)=C(COC(C)=O)CS[C@H]12)c1csc(N)n1 [CEFOTAXIME] | – | –
3 | 10000 µg/mL (≈ 32.8 mM) | 1000 µg/mL (≈ 3.28 mM) | CC1=CC[C@H]2C(C)(C)CCC[C@]2(C)[C@H]1CC/C(C)=C\C(=O)O | inactive | inactive
4 | 2340 µg/mL (≈ 7.21 mM) | 1560 µg/mL (≈ 4.81 mM) | C[C@H](CC[C@@H]1[C@@]2(C)CCCC(C)(C)[C@@H]2CC[C@@]1(C)O)CC(=O)O | inactive | inactive
